Series [1] relates to Plasmodium falciparum. Put plainly: Antiplasmodial activity against Plasmodium falciparum 3D7 infected in human erythrocytes assessed as inhibition of [3H]hypoxanthine incorporation after 48 hrs. It is filed as functional, organism-based. The method in brief: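 Clone 3D7 grown in RPMI-1640 with 20% human type A+ plasma and 2% (w/v) red blood cells. Proliferation measured by standard [3H]-hypoxanthine uptake in infected erythrocytes.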

Series [2] deals with T1, Dihydroorotate dehydrogenase (Plasmodium falciparum, UniProt Q54A96).
T1 sequence (Q54A96 whole entry): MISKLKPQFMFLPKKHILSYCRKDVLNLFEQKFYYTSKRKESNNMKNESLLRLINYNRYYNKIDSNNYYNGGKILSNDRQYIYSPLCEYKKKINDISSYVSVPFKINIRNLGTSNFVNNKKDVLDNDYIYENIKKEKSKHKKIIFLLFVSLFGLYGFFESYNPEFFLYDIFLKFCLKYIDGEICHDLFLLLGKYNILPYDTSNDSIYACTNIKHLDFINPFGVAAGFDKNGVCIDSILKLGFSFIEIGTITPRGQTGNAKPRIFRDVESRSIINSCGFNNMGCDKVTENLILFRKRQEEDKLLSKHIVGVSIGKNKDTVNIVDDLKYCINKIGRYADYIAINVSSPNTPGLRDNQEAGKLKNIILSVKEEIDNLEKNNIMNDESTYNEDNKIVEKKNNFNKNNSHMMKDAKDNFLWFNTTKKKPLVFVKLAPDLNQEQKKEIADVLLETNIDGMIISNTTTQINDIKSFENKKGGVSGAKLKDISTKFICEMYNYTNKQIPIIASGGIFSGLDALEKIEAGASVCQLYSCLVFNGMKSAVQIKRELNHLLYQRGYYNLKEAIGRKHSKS
Put plainly: Inhibition of Plasmodium falciparum DHODH expressed in Escherichia coli DH5alpha using 2,6-dichoroindophenol substrate by spectrophotometric analysis. The essentials:
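Recombinant purified enzyme; colorimetric steady-state assay following DCIP (120 micromolar) reduction at 600 nm, coupled to CoQ_D reoxidation. Started with enzyme (5–10 nM final), 20 °C. IC50 fitted across inhibitor concentrations, triplicate points each.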

Series [3] can be described thus: Inhibition of Plasmodium berghei DHODH expressed in Escherichia coli DH5alpha using 2,6-dichoroindophenol substrate by spectrophotometric analysis.
For series [4], the target named is Dihydroorotate dehydrogenase (quinone), mitochondrial (Homo sapiens, UniProt Q02127). Put plainly: Inhibition of human DHODH expressed in Escherichia coli BL21(DE3) using 2,6-dichoroindophenol substrate by spectrophotometric analysis.
Series [5] in a line: Plasma concentration in Swiss mouse at 10 mg/kg, po up to 4 hrs. Also on record: dose 10 mg/kg, route oral. It is filed as ADME, organism-based. The method in brief:
(§1)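 Single 10 mg/kg oral gavage dose (0.1 mL) given as a suspension in 0.5% w/v Na carboxymethylcellulose, 0.5% v/v benzyl alcohol, 0.4% v/v Tween 80. Food and water ad libitum. One cardiac-puncture blood sample per mouse at 1, 2, 4, 7.5, 16 and 24 h. Heparinised plasma stored at –20°C, acetonitrile-precipitated and quantified by LC-MS against a plasma calibration curve; quantitation limit 0.003 μM.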

Series [6] has as its system Liver. Nature of the series: Half life in mouse liver microsomes at 1 uM by LC/MS analysis. It is filed as ADME, Microsome. The essentials: (§2)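 Compound at 1 μM incubated at 37°C with pooled human or mouse liver microsomes (0.4 mg/mL protein). Reaction started with NADPH-regenerating system (1 mg/mL NADP, 1 mg/mL glucose-6-phosphate, 1 U/mL G6PDH, 0.67 mg/mL MgCl2) and quenched at time points with ice-cold acetonitrile. Parent loss tracked by LC/MS against a microsomal-matrix calibration curve. First-order depletion rate constant came from an exponential decay fit.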
On the technique in general: Liver microsomes are a subcellular fraction often used to study metabolism.

Series [7] is described as follows: Plasma concentration in Swiss mouse at 10 mg/kg, po at 16 hrs. It is filed as ADME, organism-based. Set-up: dose 10 mg/kg, route oral. The method in brief: as §1
Series [8] can be described thus: Cmax in Swiss mouse at 10 mg/kg, po. It is filed as ADME, organism-based. Also on record: dose 10 mg/kg, route oral. Conditions: in vivo; call rule not given here. The essentials:
as §1

Series [9] relates to Liver. Nature of the series: Intrinsic clearance in mouse liver microsomes assessed per mg of protein at 1 uM by LC/MS analysis. It is filed as ADME, Microsome. The essentials: as §2
Series [10] has as its system Liver microsomes. Nature of the series: Intrinsic clearance in human liver microsomes assessed per mg of protein at 1 uM by LC/MS analysis. It is filed as ADME, Microsome. The essentials: as §2
A short description of series [11]: Drug metabolism in mouse liver microsomes by LC/MS analysis. It is filed as ADME, Microsome. The essentials: as §2
Series [12] concerns Plasmodium berghei. Put plainly: Antimalarial activity against erythrocytic stage of Plasmodium berghei NK65 infected in BALB/c mouse assessed as reduction in parasitemia at 50 mg/kg, po administered QD for 4 days starting 1 day post-infection measured 24 hrs post-last dose relative to vehicle-treated control. It is filed as functional. Also on record: scale not given: the % may be the effect or the level left. The method in brief: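 Female BALB/c mice, 8–10 weeks old, infected IP with 2×10^7 infected erythrocytes (200 μL) 24 h before first dose; minimum 0.1% parasitemia confirmed before treatment. Oral dosing 1× daily for 4 consecutive days, vehicle or chloroquine (10 mg/kg oral, same schedule) as controls. Parasitemia from Wright-Giemsa-stained thin blood smears, tail-vein bleeds daily.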

The subject of series [13] is Liver microsomes. Nature of the series: Half life in human liver microsomes at 1 uM by LC/MS analysis. It is filed as ADME, Microsome. The essentials: as §2
Series [14] concerns Liver microsomes. Nature of the series: Drug metabolism in human liver microsomes by LC/MS analysis. It is filed as ADME, Microsome. The essentials: as §2
In series [15] the test system is Mus musculus. Put plainly: Toxicity in Swiss mouse assessed as adverse effects at 10 mg/kg, po. Also on record: dose 10 mg/kg, route oral. The following applies: in vivo. It is filed as organism-based. The method in brief: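 Mice watched for adverse reactions after one oral 10 mg/kg dose, given as a suspension in aqueous carboxymethylcellulose/benzyl alcohol/Tween 80 vehicle.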

The values that follow come from ChEMBL document CHEMBL2169788, “Bioisosteric transformations and permutations in the triazolopyrimidine scaffold to identify the minimum pharmacophore required for inhibitory activity against Plasmodium falciparum dihydroorotate dehydrogenase” (J Med Chem, 2012).

SMILES strings stand for the structures.

Chain of Dihydroorotate dehydrogenase (quinone), mitochondrial (Q02127 whole entry): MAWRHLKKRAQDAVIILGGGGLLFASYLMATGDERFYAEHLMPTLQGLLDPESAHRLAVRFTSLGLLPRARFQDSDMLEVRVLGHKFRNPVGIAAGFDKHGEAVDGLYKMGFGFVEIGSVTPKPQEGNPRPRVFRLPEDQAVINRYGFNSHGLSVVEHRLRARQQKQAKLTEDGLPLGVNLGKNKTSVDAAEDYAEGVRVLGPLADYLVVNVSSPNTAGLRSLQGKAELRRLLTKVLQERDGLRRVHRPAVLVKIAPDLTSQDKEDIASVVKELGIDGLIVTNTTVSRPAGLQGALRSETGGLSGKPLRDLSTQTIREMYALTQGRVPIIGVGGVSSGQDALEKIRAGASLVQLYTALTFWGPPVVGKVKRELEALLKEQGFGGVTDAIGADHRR

Regarding `Cc1nc(Nc2ccc3ncccc3c2)c2nc[nH]c2n1`, the EC50 in [1] amounted to 3.2 µM. This compound also registered an IC50 in series [2] greater than 25 µM.

With `Cc1nc(Nc2ccc3ccccc3c2)c2cn[nH]c2n1`, the 50% effective concentration (EC50) in series [1] is greater than 12.5 µM. The compound further had an IC50 in [2] greater than 100 µM.

Turning to `Cc1nc(Nc2ccc3ccccc3c2)c2nc[nH]c2n1`, the concentration for a half-maximal effect (EC50) in series [1] is 2.2 µM. In addition, the IC50 was 11 µM in series [3], 0.44 µM in series [2] and greater than 100 µM in [4].

`Cc1nc(Nc2n[nH]cc2C#N)c2nc[nH]c2n1`: in series [1], the EC50 is greater than 25 µM. Besides, in series [2], the IC50 was greater than 100 µM.

For `Cc1cc(Nc2ccc3ccccc3c2)c2nncn2n1`, the EC50 in [1] is greater than 5 µM. Further, the IC50 in [3] and in series [2] was greater than 50 µM each time.

Turning to `Cc1cc(NC(=O)c2ccc(C(F)(F)F)cc2)n2ncnc2n1`, the EC50 in [1] was greater than 50 µM. For the same compound, the IC50 in series [3], in series [2] and in series [4] was greater than 100 µM in each case.

As for `Cc1cc(Nc2ccc3ccccc3c2)n2nccc2n1`, the EC50 in series [1] was found to be 0.91 µM. Further, the figures for the IC50 in series [3], in [2] and in series [4] were 3.3 µM, 0.4 µM and greater than 100 µM, respectively.

As to `Cc1cc(Nc2ccc3ccccc3c2)n2ncnc2c1`, in series [1], the EC50 is 5.2 µM. Also, the results for the half-maximal inhibitory concentration (IC50) in series [3] and in series [2] were 6.3 µM and 4.8 µM, respectively.

`Cc1cc(Nc2ccc(C(F)(F)F)cc2)n2ccnc2n1` yielded a concentration at 4 h in series [5] greater than 1000 nM. The t1/2 is listed as 51.8 min in series [6] and 368 min in series [13]. In [7], this compound yielded a concentration at 16 h of less than 3 nM. In series [8], this compound showed a Cmax of 3.9 µM. Also, the EC50 in [1] amounted to 0.32 µM. In addition, the values for the CLint in series [9] and in [10] were 0.034 mL/min/mg and 0.0047 mL/min/mg, respectively. The results for the half-inhibitory concentration (IC50) in series [3], in [2] and in series [4] were 0.17 µM, 0.077 µM and greater than 100 µM, respectively. For the same compound, the Drug metabolism result in series [11] and in series [14] was “Not Active” throughout. For the same compound, the Activity in series [12] is on record as 56%; in series [15], “Non-toxic”.

For the compound `Cc1cc(Nc2ccc3ccccc3c2)n2ccnc2n1`, in series [1], the half-maximal effective concentration (EC50) worked out at 0.19 µM. In addition, the concentration for half-maximal inhibition (IC50) in series [3] is 2.8 µM; in [2], 0.15 µM; in series [4] it was greater than 100 µM.

Take `Cc1cc(NC(=O)c2ccccc2)n2ncnc2n1`: the EC50 in series [1] is greater than 100 µM. For the same compound, the half-maximal inhibitory concentration (IC50) in [3], in series [2] and in series [4] was greater than 100 µM each time.

As to `Cc1nc(Nc2ccc3cc4ccccc4cc3c2)c2nc[nH]c2n1`, in series [1], the concentration for a half-maximal effect (EC50) turned out to be 3.2 µM. Besides, the values for the IC50 in series [3] and in series [2] were greater than 10 µM and 4.8 µM, respectively.

Take `Cc1nc(Nc2cnc3ccccc3c2)c2nc[nH]c2n1`: the half-maximal effective concentration (EC50) in series [1] is greater than 10 µM. In addition, the half-inhibitory concentration (IC50) in [2] is 27 µM.

As a reminder, the EC50 is the concentration that produces a half-maximal response. The IC50 is the concentration that gives 50% inhibition. Broadly, the Cmax is the maximum level reached in the sampled fluid or tissue.
